According to ChEMBL document CHEMBL4251567 (Eur J Med Chem, 2018):

What was measured:
Histone deacetylase = assay: Inhibition of HDAC in human HeLa-S3 cell lysates preincubated for 15 mins followed by HDAC-Glo substrate addition measured after 35 mins by fluorimetric method; type: protein assay
[1] = target: T1, Histone deacetylase (Homo sapiens) (UniProt Q13547+O15379+Q9UBN7+Q92769+Q9UQL6+Q8WUI4+Q9BY41+Q96DB2+P56524+Q9UKV0+Q969S8); assay: Inhibition of HDAC in human HeLa-S3 cell lysates assessed as residual activity at 1 x 10^-5 M preincubated for 15 mins followed by HDAC-Glo substrate addition measured after 35 mins by […] relative to control; type: protein assay
Outline: (§1)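 Lysate (1 μg total protein) in HDAC-Glo buffer was preincubated with inhibitor in DMSO for 15 min at room temperature. HDAC-Glo substrate/developer reagent was added and luminescence read after 35 min. Concentrations are final. Signal corrected for a no-lysate blank; % of DMSO control.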

[2] = target: T1, Histone deacetylase (Homo sapiens); assay: Inhibition of HDAC in human HeLa-S3 cell lysates assessed as residual activity at 5 x 10^-6 M preincubated for 15 mins followed by HDAC-Glo substrate addition measured after 35 mins by fluorimetric method relative to control; type: protein assay; outline: as §1
[3] = target: T1, Histone deacetylase (Homo sapiens); assay: Inhibition of HDAC in human HeLa-S3 cell lysates assessed as residual activity at 2.5 x 10^-6 M preincubated for 15 mins followed by HDAC-Glo substrate addition measured after 35 mins by […] relative to control; type: protein assay; outline: as §1
[4] = target: T1, Histone deacetylase (Homo sapiens); assay: Inhibition of HDAC in human HeLa-S3 cell lysates assessed as residual activity at 1.25 x 10^-6 M preincubated for 15 mins followed by HDAC-Glo substrate addition measured after 35 mins by […] relative to control; type: protein assay; outline: as §1
[5] = target: T1, Histone deacetylase (Homo sapiens); assay: Inhibition of HDAC in human HeLa-S3 cell lysates assessed as residual activity at 6.25 x 10^-6 M preincubated for 15 mins followed by HDAC-Glo substrate addition measured after 35 mins by […] relative to control; type: protein assay
[6] = target: Histone deacetylase 1 (Homo sapiens) (UniProt Q13547); assay: Inhibition of HDAC1 in human HeLa-S3 cell lysates assessed as remaining activity at […] preincubated for 15 mins followed by HDAC-Glo substrate addition measured after 30 to 40 mins by […] relative to control
[7] = target: Histone deacetylase 2 (Homo sapiens) (UniProt Q92769); assay: Inhibition of HDAC2 in human HeLa-S3 cell lysates assessed as remaining activity at […] preincubated for 15 mins followed by HDAC-Glo substrate addition measured after 30 to 40 mins by […] relative to control
[8] = target: Histone deacetylase 3 (Homo sapiens) (UniProt O15379); assay: Inhibition of HDAC3 in human HeLa-S3 cell lysates assessed as remaining activity at […] preincubated for 15 mins followed by HDAC-Glo substrate addition measured after 30 to 40 mins by […] relative to control
[9] = target: T2, Protein deacetylase HDAC6 (Homo sapiens) (UniProt Q9UBN7); assay: Inhibition of HDAC6 in human HeLa-S3 cell lysates assessed as remaining activity at […] preincubated for 15 mins followed by HDAC-Glo substrate addition measured after 30 to 40 mins by […] relative to control
T2 sequence (whole entry): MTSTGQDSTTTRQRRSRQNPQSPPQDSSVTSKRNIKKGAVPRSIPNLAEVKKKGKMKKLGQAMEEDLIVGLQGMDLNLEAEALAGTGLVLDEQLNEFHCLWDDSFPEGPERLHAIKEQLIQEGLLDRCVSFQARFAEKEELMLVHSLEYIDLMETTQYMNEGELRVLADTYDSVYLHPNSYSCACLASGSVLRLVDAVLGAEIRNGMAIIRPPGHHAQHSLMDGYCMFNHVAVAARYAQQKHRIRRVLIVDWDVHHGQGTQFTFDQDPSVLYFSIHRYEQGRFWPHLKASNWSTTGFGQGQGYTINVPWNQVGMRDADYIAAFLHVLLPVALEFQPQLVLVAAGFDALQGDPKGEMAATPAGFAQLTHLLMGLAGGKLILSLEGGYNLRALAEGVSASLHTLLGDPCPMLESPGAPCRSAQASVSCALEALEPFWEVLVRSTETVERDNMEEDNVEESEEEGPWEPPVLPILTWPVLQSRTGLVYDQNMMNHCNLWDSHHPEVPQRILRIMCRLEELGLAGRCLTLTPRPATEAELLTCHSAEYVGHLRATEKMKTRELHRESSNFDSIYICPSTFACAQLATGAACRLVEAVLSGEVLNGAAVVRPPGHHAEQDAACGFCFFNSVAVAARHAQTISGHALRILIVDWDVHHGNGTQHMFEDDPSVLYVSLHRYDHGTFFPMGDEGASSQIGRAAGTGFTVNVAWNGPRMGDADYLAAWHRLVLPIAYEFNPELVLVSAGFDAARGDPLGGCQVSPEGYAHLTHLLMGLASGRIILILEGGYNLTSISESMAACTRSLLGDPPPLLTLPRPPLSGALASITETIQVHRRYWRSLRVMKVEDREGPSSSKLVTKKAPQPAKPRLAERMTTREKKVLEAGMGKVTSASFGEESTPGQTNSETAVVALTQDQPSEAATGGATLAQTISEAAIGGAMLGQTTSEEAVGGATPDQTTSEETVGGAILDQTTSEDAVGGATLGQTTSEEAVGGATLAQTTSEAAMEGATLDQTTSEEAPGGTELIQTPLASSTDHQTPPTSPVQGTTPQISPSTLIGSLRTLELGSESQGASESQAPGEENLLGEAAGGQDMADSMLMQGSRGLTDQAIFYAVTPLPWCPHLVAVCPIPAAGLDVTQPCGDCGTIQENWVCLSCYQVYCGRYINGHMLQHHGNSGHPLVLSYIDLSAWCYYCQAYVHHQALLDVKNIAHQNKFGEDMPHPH

U-937 [10] = assay: Cytotoxicity against human U937 cells assessed as decrease in cell viability after 44 hrs by MTT assay; type: functional, cell-based; settings: u-937
U-937 [11] = assay: Cytotoxicity against human U937 cells assessed as cell viability at 6.4 x 10^-5 M after 44 hrs by MTT assay relative to control; type: functional; settings: U-937, 44 h, read-out: Activity
U-937 [12] = assay: Cytotoxicity against human U937 cells assessed as cell viability at 3.2 x 10^-5 M after 44 hrs by MTT assay relative to control; type: functional; settings: U-937, 44 h, read-out: Activity
U-937 [13] = assay: Cytotoxicity against human U937 cells assessed as cell viability at 1.6 x 10^-5 M after 44 hrs by MTT assay relative to control; type: functional; settings: U-937, 44 h, read-out: Activity
U-937 [14] = assay: Cytotoxicity against human U937 cells assessed as cell viability at 8 x 10^-6 M after 44 hrs by MTT assay relative to control; type: functional; settings: U-937, 44 h, read-out: Activity
U-937 [15] = assay: Cytotoxicity against human U937 cells assessed as cell viability at 4 x 10^-6 M after 44 hrs by MTT assay relative to control; type: functional; settings: U-937, 44 h, read-out: Activity
U-937 [16] = assay: Cytotoxicity against human U937 cells assessed as cell viability at 2 x 10^-6 M after 44 hrs by MTT assay relative to control; type: functional; settings: U-937, 44 h, read-out: Activity
Jurkat [17] = assay: Cytotoxicity against human Jurkat cells assessed as cell viability at 1 uM after 44 hrs by MTT assay relative to control; type: functional; settings: read-out: Activity
Jurkat [18] = assay: Cytotoxicity against human Jurkat cells assessed as cell viability at 10 uM after 44 hrs by MTT assay relative to control; type: functional; settings: read-out: Activity

Histone deacetylase 1 (Homo sapiens), sequence (Q13547 whole entry): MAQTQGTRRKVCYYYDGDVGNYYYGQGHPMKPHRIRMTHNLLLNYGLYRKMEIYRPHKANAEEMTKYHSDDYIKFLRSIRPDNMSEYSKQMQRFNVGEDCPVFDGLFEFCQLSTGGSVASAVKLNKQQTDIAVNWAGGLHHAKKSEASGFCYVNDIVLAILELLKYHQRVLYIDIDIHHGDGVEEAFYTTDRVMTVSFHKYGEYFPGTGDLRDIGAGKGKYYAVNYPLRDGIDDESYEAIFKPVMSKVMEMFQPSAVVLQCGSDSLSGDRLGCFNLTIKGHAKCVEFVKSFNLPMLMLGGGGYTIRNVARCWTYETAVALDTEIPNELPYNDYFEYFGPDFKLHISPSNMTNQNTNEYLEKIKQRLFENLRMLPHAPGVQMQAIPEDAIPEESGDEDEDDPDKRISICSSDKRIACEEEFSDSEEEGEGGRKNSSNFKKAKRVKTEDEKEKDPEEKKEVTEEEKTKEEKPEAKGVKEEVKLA
Histone deacetylase 2 (Homo sapiens), sequence (Q92769 whole entry): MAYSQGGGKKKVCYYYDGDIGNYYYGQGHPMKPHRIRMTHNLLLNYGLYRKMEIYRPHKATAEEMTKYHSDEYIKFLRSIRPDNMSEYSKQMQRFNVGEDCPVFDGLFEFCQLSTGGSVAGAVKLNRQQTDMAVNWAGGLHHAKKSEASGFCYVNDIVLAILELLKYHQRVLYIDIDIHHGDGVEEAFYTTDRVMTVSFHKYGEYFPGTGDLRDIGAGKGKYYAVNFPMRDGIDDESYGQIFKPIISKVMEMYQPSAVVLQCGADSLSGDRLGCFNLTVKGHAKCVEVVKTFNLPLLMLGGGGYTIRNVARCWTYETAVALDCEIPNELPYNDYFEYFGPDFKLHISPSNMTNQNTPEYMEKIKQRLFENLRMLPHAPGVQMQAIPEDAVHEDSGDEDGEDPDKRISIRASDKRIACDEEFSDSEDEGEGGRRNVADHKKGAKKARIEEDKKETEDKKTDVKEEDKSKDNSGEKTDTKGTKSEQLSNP
Histone deacetylase 3 (Homo sapiens), sequence (O15379 whole entry): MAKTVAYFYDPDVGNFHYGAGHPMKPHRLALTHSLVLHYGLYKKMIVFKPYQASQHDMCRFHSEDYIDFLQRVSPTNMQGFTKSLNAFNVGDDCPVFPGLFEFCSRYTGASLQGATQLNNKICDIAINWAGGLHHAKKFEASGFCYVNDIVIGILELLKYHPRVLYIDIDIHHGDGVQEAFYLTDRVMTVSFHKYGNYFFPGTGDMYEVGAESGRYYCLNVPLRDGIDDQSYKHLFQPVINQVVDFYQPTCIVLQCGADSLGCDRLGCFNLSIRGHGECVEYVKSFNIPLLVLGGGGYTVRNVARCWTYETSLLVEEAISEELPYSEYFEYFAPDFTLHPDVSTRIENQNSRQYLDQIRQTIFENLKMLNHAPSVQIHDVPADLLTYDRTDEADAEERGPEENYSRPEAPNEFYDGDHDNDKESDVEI

IC50 (Histone deacetylase)	Activity [1]	Activity [2]	Activity [3]	Activity [4]	Activity [5]	Activity [6]	Activity [7]	Activity [8]	Activity [9]	SMILES	EC50 (U-937 [10])	viability at 64 µM (U-937 [11])	viability at 32 µM (U-937 [12])	viability at 16 µM (U-937 [13])	viability at 8 µM (U-937 [14])	viability at 4 µM (U-937 [15])	viability at 2 µM (U-937 [16])	viability at 1 µM (Jurkat [17])	viability at 10 µM (Jurkat [18])
3.3 µM	17%	38%	60%	79%	91%	75%	90%	78%	26%	CC(CCCC(=O)Nc1ccccc1)CCC(=O)NO (centres undefined)	–	–	–	–	–	–	–	–	–
–	–	–	–	–	–	–	–	–	–	CCCCC(CCCC(=O)Nc1ccccc1)CCC(=O)NO (centres undefined)	34 µM	24%	54%	80%	87%	100%	100%	98%	62%
